Source: PubChem BioAssay
Most compounds without a hit are left out; they make up all but 2.7% or so of the library.
MsrA act: bovine MsrA enzyme activators, primary screen, biochemical, absorbance, HTS | purified bovine MsrA, absorbance read-out | AID 602163, 2012 | hit rate 0.3% among 360,000 | activation, % at 10.6 µM | Methionine sulfoxide reductase A (Bos taurus); in the data active = activation above about 7.5%
HGIII-sPLA2 inh: human group III sPLA2 inhibitors, primary screen, biochemical, QFRET, BODIPY PC-A2 liposome substrate | Group 3 secretory phospholipase A2 (Homo sapiens), Q9NZ20 | QFRET BODIPY PC-A2 liposome hydrolysis, fluorescence | inhibition, % at 12.2 µM | hit rate 0.56% among 370,000 | AID 743126, 2013;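 active = inhibition above mean plus 3 SD of compounds lying within the high and low control bounds, cut at about 19% in these data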
MsrA inhibitor: bovine MsrA enzyme inhibitors, primary screen, biochemical, absorbance, HTS. inhibition, % at 15.5 µM. Methionine sulfoxide reductase A (Bos taurus). purified bovine MsrA, absorbance read-out. hit rate 0.75% among 360,000. AID 651718, 2012; in the data active = inhibition above about 4.5%
ARFGAP1 inh: inhibitors of rat ARFGAP1 GAP activity, primary screen, biochemical, fluorescence polarization, GDP tracer; hit rate 0.26% among 360,000; Arfgap1-stimulated ARF1 GTP hydrolysis, GDP FP detection; AID 651572, 2012; ADP-ribosylation factor GTPase-activating protein 1 (Rattus norvegicus), Q62848; inhibition, % at 16.5 µM;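 active = inhibition above a per-plate limit, mean inhibition of low control wells plus 3 SD, cut at about 25% in these data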
Target sequence (Q62848 1-136 limits assumed): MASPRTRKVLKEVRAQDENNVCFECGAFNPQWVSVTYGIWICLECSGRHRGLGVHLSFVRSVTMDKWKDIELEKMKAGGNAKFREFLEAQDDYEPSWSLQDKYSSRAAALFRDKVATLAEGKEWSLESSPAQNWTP
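Material – truncated rat Arfgap1 GAP domain · Buffer or medium – HEPES-based buffer, pH 7.5 · Reagent – human ARF1(Δ1-17)-GTP substrate · Dosing – 16.5 µM single point, 1.26% DMSO · Schedule – GTP hydrolysis reaction 2 h at 25 °C · Technique – GDP detection by fluorescence polarization · Benchmarks – No-Arfgap1 wells (100%) versus DMSO full-reaction wells (0%) · Repeats – single replicate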
NR1D1 modulator: modulators of Rev-erb alpha DNA binding, primary screen, biochemical, FITC-DNA, fluorescence polarization, uHTS | Nuclear receptor subfamily 1 group D member 1 (Homo sapiens), P20393 | Rev-erbα–FITC-DNA binding, 90 min | activity, % at 10 µM | hit rate 0.79% among 370,000 | AID 1259318, 2017;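 active = activity above about 14%, limit read from the data; passing the limit was not always enough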
ASAP1 inh: inhibitors of human ASAP1 ArfGAP activity, primary screen, biochemical, fluorescence polarization. Arf-GAP with SH3 domain, ANK repeat and PH domain-containing protein 1 (Homo sapiens), …. ASAP1-stimulated ARF1 GTP hydrolysis, GDP FP detection. inhibition, % at 16.5 µM. hit rate 0.19% among 360,000. AID 624377, 2012; in the data active = inhibition above about 25%
Target sequence (Q9ULH1 325-724 limits assumed): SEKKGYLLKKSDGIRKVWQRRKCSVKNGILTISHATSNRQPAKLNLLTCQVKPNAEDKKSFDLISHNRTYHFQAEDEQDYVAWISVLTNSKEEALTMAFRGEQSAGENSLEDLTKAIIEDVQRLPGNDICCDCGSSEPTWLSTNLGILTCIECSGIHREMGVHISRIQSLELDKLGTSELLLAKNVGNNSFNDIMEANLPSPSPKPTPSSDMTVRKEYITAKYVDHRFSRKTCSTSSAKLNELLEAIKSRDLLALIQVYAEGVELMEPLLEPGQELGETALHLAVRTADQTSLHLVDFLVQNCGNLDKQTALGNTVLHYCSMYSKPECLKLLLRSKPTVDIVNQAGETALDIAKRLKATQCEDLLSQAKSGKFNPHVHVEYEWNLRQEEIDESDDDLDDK
ARFGAP1 confirm: ARFGAP1 inhibitor hit confirmation, biochemical, fluorescence polarization, triplicate. AID 651608, 2012. inhibition, % at 16.5 µM. hit rate 30% among 890. ARFGAP1-stimulated ARF1 GTP hydrolysis, GDP tracer FP. shares compounds with ARFGAP1 inh;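 active = average inhibition over triplicates above the hit cutoff set in the earlier primary screen, cut at about 25% in these data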
Large screens that a line does not name were inactive (follow-up assays come after a bar, where shown).

COc1ccc(C(=O)N/C(=C\c2ccccc2)C(=O)NCc2cccnc2)cc1	ARFGAP1 inh 24.9 | ARFGAP1 confirm inactive
C[C@H]1C2CC(OC(=O)Nc3ccc(F)cc3)C(C2)[C@H]2CCCCN21 (some centres undefined)	none (no result: MsrA act, MsrA inhibitor, ARFGAP1 inh, ASAP1 inh)
O=c1[nH]c(-c2ccc(F)cc2)nc2c1sc(=S)n2-c1ccccc1	none
CC(C)C[C@@H](CNCC(=O)[C@H](Cc1c[nH]c2ccccc12)NC(=O)c1[nH]cnc1C(=O)N[C@@H](C)CN)NC(=O)c1nc[nH]c1C(=O)N[C@@H](Cc1ccccc1)C(=O)O	none
COCCCN1C(=O)[C@H](CC(=O)NCC2CCCCC2)[C@]2(C(=O)OC)CCCCC=C12	none (no result: MsrA act, MsrA inhibitor, ARFGAP1 inh, ASAP1 inh)
CCOc1ccc(/C=N/NC(=O)c2cc3c(OC)cc(OC)cc3[nH]2)cc1OC	ARFGAP1 inh 26.3 | ARFGAP1 confirm 47.3
O=C(NCc1cccs1)c1cc2c(s1)-c1ccccc1OC2	ARFGAP1 inh 47.0 | ARFGAP1 confirm 46.6
Cc1ccc(-n2c(-c3cccs3)nc3nc4ccccc4nc32)cc1	none (no result: MsrA act)
O=c1[nH]c2ccccc2nc1-c1c[nH]c2ccccc12	ARFGAP1 inh 26.4 | ARFGAP1 confirm inactive
Cc1c(O)c(CN2CCCC2)cc2c3c(c(=O)oc12)CCC3	none
COc1ccc(-c2cc3c(=O)n(CC(=O)NCCCc4ccccc4)ncn3n2)cc1	none
O=C(N/N=C/c1sc(=O)n(Cc2ccc(Br)cc2)c1Cl)c1ccco1	ARFGAP1 inh 38.5 | ARFGAP1 confirm 54.5
CC1(C(=O)NCc2cccs2)Cc2c(-c3ccc4c(c3)OCO4)ccnc2O1 (centres undefined)	none
CN1CCC(N[C@@H](Cc2c[nH]c3ccccc23)C(=O)NCC(c2ccccc2)c2ccccc2)(C(=O)NC2CCCCC2)CC1	none (no result: MsrA act, MsrA inhibitor, ARFGAP1 inh, ASAP1 inh)
CC(C)CNC(=O)C1(C)CCCN1C(=O)c1cccnc1Oc1ccccc1 (centres undefined)	none
CN(C)c1ccc(NC(=O)CSc2nc(N)c(C(=O)Nc3ccc(N(C)C)cc3)s2)cc1	ARFGAP1 inh 25.4 | ARFGAP1 confirm inactive
Cc1ccc(C2(C)NC(=O)N(CC(=O)NC(=O)NC(C)C)C2=O)cc1 (centres undefined)	ARFGAP1 inh 29.8 | ARFGAP1 confirm inactive
COc1ccc(OCc2nnc(SCC(=O)c3ccccc3)o2)cc1	ARFGAP1 inh 32.3 | ARFGAP1 confirm inactive
CCOC(=O)c1c(NC(=O)C[n+]2ccc(N(C)C)cc2)sc(C)c1C	ARFGAP1 inh 25.1 | ARFGAP1 confirm inactive
N#Cc1nc(-c2ccccc2F)oc1N1CCCC1	none
Cc1ccccc1C(=O)N1CCN(c2ncccn2)CC1	ARFGAP1 inh 69.6 | ARFGAP1 confirm inactive
O=C(CSc1nnc(-c2ccccn2)n1-c1ccc(Cl)cc1)Nc1cccc2ccccc12	none (no result: MsrA act, MsrA inhibitor, ARFGAP1 inh, ASAP1 inh)
CC1(c2nnnn2Cc2ccccc2)CCC(=O)N1CCOc1ccccc1 (centres undefined)	none
Cc1nnc(NC(=O)c2ccc(S(=O)(=O)N3CCCCC3)cc2)s1	none
COc1ccc(N2CC(C(=O)Nc3ccc(S(=O)(=O)Nc4nccs4)cc3)CC2=O)c(OC)c1 (centres undefined)	ARFGAP1 inh 24.7 | ARFGAP1 confirm inactive
CC[C@H](CO)Oc1cc(NCc2cccc(N)c2)c2ncn(C(C)C)c2c1	ARFGAP1 inh 27.4 | ARFGAP1 confirm inactive
O=C(CSc1nnc(COc2ccc(Cl)cc2)o1)NC1CC2CCC1C2 (centres undefined)	ARFGAP1 inh 30.1 | ARFGAP1 confirm inactive
O=C(OCc1cn(Cc2ccc(F)c(F)c2)nn1)N1CCCC1	none (no result: MsrA act, MsrA inhibitor, ARFGAP1 inh, ASAP1 inh)
Nc1ccccc1-c1nc2ccccc2[nH]c1=O	none
